Test results published in ChEMBL document CHEMBL2146399, “Anti-androgen receptor activity of apoptotic CK2 inhibitor CX4945 in human prostate cancer LNCap cells” (Bioorg Med Chem Lett, 2012).
Activity calls are given as the source filed them. The calls are words filed in the database; no cut-off is given here.

Legend:
LNCaP [1] = experiment: Downregulation of survivin expression in human LNCAP cells at 0.1 to 30 uM after 24 hrs by Western blot analysis; format: functional, cell-based
Method in brief: (§1)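 Western blot: cells homogenized and spun at 10,000 g for 15 min. Supernatant kept as cytoplasmic fraction; nuclear proteins extracted with a kit. Denatured proteins run on gels, transferred to PVDF, probed with specific antibodies, and detected by enhanced chemiluminescence.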

LNCaP [2] = experiment: Inhibition of Akt phosphorylation in human LNCAP cells at 0.1 to 30 uM after 30 mins by Western blot analysis; format: cell-based; method in brief: as §1
LNCaP [3] = experiment: Downregulation of CK2alpha expression in human LNCAP cells assessed as reduction of cytosolic protein level at 10 uM after 12 to 24 hrs by Western blot analysis; format: functional, cell-based; method in brief: as §1
LNCaP [4] = experiment: Induction of apoptosis in human LNCAP cells at 30 uM after 72 hrs by AnnexinV staining based fluorescent microscopy; format: functional, cell-based
Method in brief: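 LNCaP cells (5 10^4) plated on coverslips coated with 1% gelatin and treated 72 h. Annexin V kit staining, fixation in 2% formaldehyde, nuclei counterstained with 10 µg/ml DAPI. Annexin V-positive cells counted by fluorescence microscopy.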

LNCaP [5] = experiment: Cytotoxicity against human LNCAP cells assessed as cell viability at 1 to 10 uM after 1 day by luciferase assay; format: cell-based; conditions: 24 h, in the assay text read “by CCK-8 assay” for “by luciferase assay”
Method in brief: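 LNCaP cells lentivirally transduced with an AR luciferase reporter and selected with 30 µg/ml puromycin. Cells at 4 10^4 per well, kept 1 day in 10% stripped FBS, then treated 1 day in 0.1% stripped FBS with or without 0.1 µM DHT. Luciferase measured for AR activation and CCK-8 for viability; Student's t-test.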

[6] = Cytotoxicity against human RWPE1 cells assessed as cell viability after 1 to 3 days by CCK8 method; format: cell-based; conditions: rwpe-1
Method in brief: (§2)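 Normal prostate RWPE-1 cells kept in keratinocyte serum-free medium with 0.05 mg/ml bovine pituitary extract and 5 ng/ml recombinant human EGF. Cells seeded at 1 10^4 per well, cultured 24 h, then treated 1–3 days. Viability measured by CCK-8 in triplicate.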

[7] = Cytotoxicity against human RWPE1 cells assessed as cell viability at 10 uM after 3 days by CCK8 method; format: cell-based, RWPE-1; conditions: read-out: Activity; method in brief: as §2
LNCaP [8] = experiment: Cytotoxicity against human LNCAP cells assessed as cell viability after 4 days by CCK8 method; format: functional, cell-based; conditions: 96 h
Method in brief: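 LNCaP cells grown in RPMI1640 with 10% FBS plus penicillin/streptomycin at 37 °C, 5% CO2. Cells seeded at 3 10^3 per well, cultured 24 h, then exposed to compound for 4 days. Viability read by CCK-8 absorbance, in triplicate.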

LNCaP [9] = experiment: Downregulation of CK2alpha expression in human LNCAP cells assessed as reduction of nuclear protein level at 10 uM after 12 to 24 hrs by Western blot analysis; format: functional, cell-based; method in brief: as §1
LNCaP [10] = experiment: Antiapoptotic activity against human LNCAP cells assessed as cell survival at 10 uM after 1 day by CCK8 method; format: functional; conditions: 24 h, read-out: Activity
LNCaP [11] = experiment: Induction of apoptosis in human LNCAP cells assessed as increase in caspase3 activation at >10 uM after 1 to 2 days; format: functional, cell-based
Method in brief: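 LNCaP cells seeded at 1 10^4 per well, cultured 24 h, then treated 1 or 2 days. Caspase-3 activity read with a commercial caspase-3 kit in triplicate. Significance by Student's t-test, P < 0.05.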

LNCaP [12] = experiment: Cytotoxicity against human LNCAP cells assessed as cell viability at 10 uM by CCK8 method; format: functional, cell-based; conditions: TDE = time-dependent effect

Row | SMILES | Activity (LNCaP [1]) | inhibition (LNCaP [2]) | Activity (LNCaP [3]) | Activity (LNCaP [4]) | Activity (LNCaP [5]) | Activity [6] | viability at 72 h, 10 µM [7] [%] | IC50 (LNCaP [8]) [µM] | Activity (LNCaP [9]) | viability at 10 µM (LNCaP [10]) [%] | Activity (LNCaP [11]) | Activity (LNCaP [12])
1 | O=c1cc(N2CCOCC2)oc2c(-c3ccccc3)cccc12 | Active | Active |  |  |  |  |  |  |  |  |  | 
2 | O=C(O)c1ccc2c(c1)nc(Nc1cccc(Cl)c1)c1ccncc12 [SILMITASERTIB] |  |  | Active | Active | Non-toxic | Non-toxic | 94 | 4.59 | Active | 72 | Active | tde
